Screens as filed in PubChem BioAssay.
In the library only some 1.9% were active in any assay of this set; here they are far more common.
Scp1 inh – inhibitors of human Scp-1 phosphatase | 340,000 compounds, 0.88% hits | Q9GZU7 | Recombinant Scp1, phosphopeptide, malachite green phosphate absorbance | inhibition, % at 20 µM;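 active = inhibition above about 50% at 20 µM, limit read from the data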;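 also: plate controls were DMSO wells with enzyme for no effect and wells lacking enzyme for full effect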
Target sequence (Q9GZU7 76-261 limits assumed): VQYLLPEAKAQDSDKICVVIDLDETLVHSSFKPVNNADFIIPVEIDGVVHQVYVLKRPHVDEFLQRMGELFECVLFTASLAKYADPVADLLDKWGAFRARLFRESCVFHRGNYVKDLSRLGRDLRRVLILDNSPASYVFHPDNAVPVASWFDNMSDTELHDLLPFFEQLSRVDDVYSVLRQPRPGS
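Incubation: 45 min enzyme reaction at room temperature / System: truncated SCP-1 phosphatase (76-261aa) / Reagent: Phospho 17-mer peptide substrate / Buffer or medium: Acidic Tris acetate buffer with magnesium and detergent / Signal: absorbance at 630 nm / Doses: one concentration, 20 µM, with 1.0% DMSO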
LMPTP block – LMPTP (human) inhibition; P24666; inhibition, % at 20 µM; 360,000 compounds, 0.22% hits; AID 651560; recombinant LMPTP-A, OMFP fluorogenic substrate, fluorescence intensity;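 active = compounds that cut the enzyme signal by at least half of the control window in the single-dose screen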;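 also: plate controls were DMSO wells with enzyme plus substrate for no effect and substrate without enzyme for full effect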
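Test system: LMPTP-A phosphatase enzyme; input: 0.625 nM LMPTP-A final; reagent: OMFP substrate, 400 µM final; compound dosing: 20 µM single dose, 3% DMSO; incubation: 50 min dark incubation at room temperature; measured by: endpoint fluorescence intensity from OMFP dephosphorylation; measure: % inhibition relative to no-enzyme and uninhibited control wells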
STEP inh – inhibitors of human striatal-enriched phosphatase STEP; inhibition, % at 20 µM; P54829; recombinant STEP, OMFP fluorogenic substrate, fluorescence; 360,000 compounds, 0.25% hits;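 active = inhibition at 20 µM, scaled per plate between control wells, above about 37%, limit read from the data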;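 also: 0% = DMSO with enzyme and substrate and 100% = substrate only without enzyme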
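Material: STEP (striatal-enriched tyrosine phosphatase) enzyme, cell-free; Compound dosing: 20 µM single dose in 1% DMSO; Technique: fluorescence read at 480 nm ex / 540 nm em; Times: reaction 20 min, ambient temperature; Medium: 50 mM Bis-Tris pH 6.0 with 2.5 mM DTT and 0.005% Tween 20; Also added: OMFP at 25 µM.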
PP1 counter – PP1-alpha (human) inhibition in PP5 counter-screen; 320,000 compounds, 0.9% hits; inhibition, % at 6.7 µM; P62136; purified PP1alpha, OMFP fluorescence;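 active = inhibition above the mean inhibition of all tested compounds plus 3 SD, computed separately for each screening campaign, cut at about 15% in these data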
PP5 primary – inhibitors of human protein phosphatase 5 (PP5). P53041. inhibition, % at 6.7 µM. 320,000 compounds, 0.18% hits. purified PP5c, OMFP substrate fluorescence;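 active = inhibition above the campaign's mean inhibition across all tested compounds plus 3 SD, cut at about 9.5% in these data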;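 also: 0% = DMSO only and 100% = 100 µM cantharidin control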
Target sequence (P53041 whole entry, looked up): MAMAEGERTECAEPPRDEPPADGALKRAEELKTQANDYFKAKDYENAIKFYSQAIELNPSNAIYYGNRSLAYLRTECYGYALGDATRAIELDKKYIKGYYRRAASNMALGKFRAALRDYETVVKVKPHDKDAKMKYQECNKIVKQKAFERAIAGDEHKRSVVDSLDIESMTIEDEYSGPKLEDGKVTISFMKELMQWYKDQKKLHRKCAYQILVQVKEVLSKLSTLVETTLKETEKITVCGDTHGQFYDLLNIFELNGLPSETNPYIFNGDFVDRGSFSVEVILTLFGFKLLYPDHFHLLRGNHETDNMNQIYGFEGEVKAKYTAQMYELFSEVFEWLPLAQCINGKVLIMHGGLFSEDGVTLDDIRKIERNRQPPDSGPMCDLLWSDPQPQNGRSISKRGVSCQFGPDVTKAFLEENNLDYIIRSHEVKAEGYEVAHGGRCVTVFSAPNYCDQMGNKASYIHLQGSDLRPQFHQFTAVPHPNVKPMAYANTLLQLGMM
Scp-1 conf – confirmation of human Scp-1 phosphatase inhibitors. recombinant SCP-1 catalytic domain, phosphate release, malachite green absorbance. shares compounds with Scp1 inh. inhibition, % at 20 µM. 2,500 compounds, 61% hits. AID 540281;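 also: plate controls were DMSO with enzyme for no effect and buffer wells lacking enzyme for full effect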
MG interference – counter-screen for Scp-1 inhibitors: colorimetric interference; shares compounds with Scp1 inh; Colorimetric interference counterscreen, malachite green absorbance 630 nm; apparent inhibition (interference), % at 20 µM; 2,500 tested, under 10 active;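 also: compounds added after enzyme reaction finished so only phosphate colour detection is probed; plate controls were DMSO wells with completed Scp-1 reaction for no effect and substrate wells lacking enzyme for full effect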
Scp-1 Tm shift – validation of human Scp-1 inhibitors by thermal shift binding. 1,500 compounds, 25% hits. shares compounds with Scp1 inh. Recombinant SCP1, Sypro Orange thermal shift Tm. thermal shift relative to vanadate control, % at 40 µM;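 active = substances whose mean melting-temperature shift, as a percentage of the reference inhibitor's shift, reaches about 5.3%, limit read from the data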;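 also: 0% = Tm of DMSO wells and 100% = Tm with sodium orthovanadate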
* = called active by the depositor; . = not tested or not shown.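 The calls were made as follows, unless noted: active = inhibition of at least 30% at 20 µM; inactive = the rest.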

SMILES | Scp1 inh | LMPTP block | STEP inh | PP1 counter | PP5 primary | Scp-1 conf | MG interference | Scp-1 Tm shift
C/C(=N\NC(=O)c1cc(Br)ccc1O)c1cccs1 | 66.4* | -0.9 | 4.7 | -3.9 | -0.6 | 69.4* | -7.3 | -1.6
O=C(CN(Cc1ccccc1)S(=O)(=O)c1ccc(Br)cc1)NCC1CCCO1 (stereo not drawn) | -2.3 | -0.5 | -2.0 | 3.0 | 0.2 | . | . | .
COc1c(O)cc2c(c1O)[C@@H]1OC(CO)C(O)C(O)[C@H]1OC2=O (stereo partly drawn) | -0.7 | -0.4 | -1.6 | . | . | -7.4 | -5.2 | .
O=C(Cn1ccc(NC(=O)OCc2ccccc2)nc1=O)NCc1ccc2[nH]ccc2c1 | 4.0 | 1.2 | -2.4 | -1.4 | -1.2 | -1.2 | 0.1 | .
Cc1ccc(CNC(=O)Cn2ccc(NC(=O)OCc3ccccc3)nc2=O)o1 | -8.2 | -2.6 | -1.9 | -0.7 | -0.9 | -4.7 | -11.5 | .
NC(=O)Cc1ccc(C(=O)CSc2nnc(-c3ccncc3)n2C2CC2)s1 | 78.7* | 56.6* | -0.4 | . | . | 81.9* | 4.8 | 7.0*
C[n+]1ccccc1Nc1cc([N+](=O)[O-])ccc1N | 69.1* | 0.2 | 0.2 | -3.5 | 0.3 | 86.8* | -16.1 | -0.4
C/C=C(\C)C(=O)Nc1cccc(C2=NOC3(C2)C[C@@H](C(N)=O)N(C(=O)c2ccccc2C(=O)c2ccccc2)C3)c1 (stereo partly drawn) | -3.6 | -0.9 | -1.1 | -3.0 | -0.9 | . | . | .
CCCCNC(=O)CC1Nc2ccccc2NC1=O (stereo not drawn) | -6.6 | -2.5 | 4.0 | -3.5 | -0.2 | . | . | .
COc1ccc(Cl)cc1C(=O)Nc1cccc2ncccc12 | 6.3 | -0.8 | 1.1 | 3.0 | 3.5 | . | . | .
O=C1CCCC(O)=C1N=Nc1ccc2c(c1)OCO2 | 0.8 | 6.6 | 10.6 | -0.7 | 1.1 | . | . | .
C=CCn1c(N)cc(=O)nc1SC(C)C(=O)Nc1cccc2ccccc12 (stereo not drawn) | -17.6 | -0.2 | 0.7 | 8.3 | 3.5 | -19.4 | -18.6 | .
CC1c2cc3c(cc2CCN1C(=O)c1ccc(C(F)(F)F)cc1)OCCCO3 (stereo not drawn) | -0.9 | 1.6 | 0.7 | 3.5 | 3.7 | . | . | .
CC[N+]1(C)CC2CCC(C)(C1)C2(C)C (stereo not drawn) | 55.5* | -2.2 | 1.9 | . | . | 38.8* | -11.5 | -29.1
COCc1cc(C)c(C#N)c(=S)[nH]1 | 53.0* | 0.6 | -1.2 | -10.2 | -1.8 | 6.0 | -0.8 | .
C/C(=N\NC(=O)c1cc(Br)ccc1O)c1cccc(NC(=O)c2ccccc2F)c1 | 86.1* | 3.9 | 9.0 | 0.1 | 1.8 | 78.9* | -12.6 | 5.8*
COc1cc(/C=C2/C(=O)NN(c3ccc(F)cc3)C2=O)cc(Cl)c1O | -5.7 | 4.3 | 3.2 | 1.3 | 3.0 | . | . | .
COc1cc2c(cc1OC)C(COc1ccc(C(C)C)cc1)NCC2 (stereo not drawn) | -4.3 | 8.1 | 2.0 | -0.4 | 0.4 | . | . | .
O=C(Nc1cccc(Cl)c1)c1cccc(N2C(=O)C3CC=CCC3C2=O)c1 (stereo not drawn) | 51.5* | 0.8 | 19.1 | -4.1 | 3.0 | 28.1 | -14.5 | .
CCOC(=O)N1CCN(c2ccc(S(=O)(=O)N3CCOCC3)cn2)CC1 | 79.8* | -0.8 | 3.7 | . | . | -12.2 | -15.8 | .
COc1ccc(C(=O)C2CCCN(C(=O)CCc3ccccn3)C2)c(C)c1 (stereo not drawn) | -3.4 | 1.2 | -1.8 | 7.2 | -2.1 | . | . | .
O=C(N/N=C/c1ccc2c(c1)OCO2)c1ccc(COCC(F)(F)C(F)F)cc1 | 72.1* | 24.8 | 9.0 | -2.0 | 1.6 | 77.0* | -10.9 | -11.9
COc1ccc(S(=O)(=O)N2CCCC2)cc1C(C)C | 52.9* | 0.1 | -0.8 | -1.1 | 1.1 | -10.3 | -13.9 | .
O=C(O)c1ccc(/C=C/c2ccc3cccc(O)c3n2)cc1 | 3.4 | 3.4 | 4.9 | . | . | . | . | .
COc1ccc(-n2c(=S)[nH]c3cc(C(=O)NCCCN4CCCC4=O)ccc3c2=O)cc1OC | -0.3 | -0.8 | 0.2 | -0.4 | -0.9 | . | . | .
SMILES | Scp1 inh | LMPTP block | STEP inh | PP1 counter | PP5 primary | Scp-1 conf | MG interference | Scp-1 Tm shift
CSc1nnc(C)c(/C=C/Nc2ccc(F)cc2F)n1 | 55.0* | 0.1 | 1.5 | 0.8 | 0.7 | 65.7* | -7.9 | -18.7
COc1ccccc1NC(=O)/C(N=Nc1ccc(C)c(S(=O)(=O)Nc2ccccc2Cl)c1)=C(\C)O | 50.2* | 0.6 | 0.3 | . | . | -25.2 | -28.3 | .
COc1cccc2cc(C(=O)CS(=O)(=O)c3ccc(C)cc3)c(=O)oc12 | 66.0* | -0.5 | 1.3 | -4.8 | -1.0 | -7.4 | -18.9 | .
C#CCOCCOCCOCCNc1nc(N2CCN(C(=O)CCCCCCCCCCNC(=O)Cn3cc(C[C@@H](C)O)nn3)CC2)nc(N2CCN(C(=O)CCCCCCCCCCNC(=O)[C@H](CCCN=C(N)N)n3cc(C[C@@H](C)CC)nn3)CC2)n1 | 25.0 | 13.4 | 5.3 | 11.3 | 5.5 | . | . | .
COc1ccc(C2CC(c3ccccc3)Nc3nc(N)nn32)cc1 (stereo not drawn) | 4.7 | 0.3 | 0.2 | 5.7 | 3.0 | . | . | .
Cc1ccc2cc(C)c3nnc(SCC(=O)NCc4ccco4)n3c2c1 | 78.1* | 0.5 | 2.1 | -2.8 | 2.3 | 56.6* | -14.2 | -16.0
CCCCn1c(NC(=O)CC)c(C#N)c2nc3ccccc3nc21 | 11.3 | -0.5 | 27.7 | -1.9 | 1.5 | . | . | .
O=[N+]([O-])c1ccc(CSc2ncnc3ccccc23)cc1 | -0.3 | -0.8 | -0.7 | -4.7 | -2.9 | . | . | .
CC(=O)N1CCCc2cc(S(=O)(=O)CCC(=O)N3CCN(c4cccc(C)c4)C(C)C3)ccc21 (stereo not drawn) | 50.5* | 0.2 | -1.6 | -0.3 | -1.1 | 25.6 | 6.4 | .
C[n+]1cccc(C(=O)N/N=C/c2ccc3c(c2)OCO3)c1 | 50.1* | -0.1 | 0.6 | -1.2 | -0.1 | 14.8 | -7.1 | .
Cc1c(C(=O)O)cccc1-c1ccc(/C=N/n2cnnc2)o1 | 67.5* | 0.5 | 27.0 | 1.1 | 1.1 | 37.5* | -14.7 | -18.0
O=C(N/N=C/c1ccc(F)c(F)c1)c1cc2c(s1)-c1ccccc1CC2 | 62.1* | 5.7 | -0.1 | 2.5 | -1.1 | 42.4* | -16.4 | 3.3
CC(C)(C)c1ccc(S(=O)(=O)O/N=C2/CCCCC2c2ccc([N+](=O)[O-])cc2[N+](=O)[O-])cc1 (stereo not drawn) | -9.0 | -0.6 | 2.2 | -0.1 | 0.0 | . | . | .
O=C(Nc1cccc([N+](=O)[O-])c1)c1cccc(C(=O)Nc2cccc([N+](=O)[O-])c2)c1 | 73.6* | 8.5 | 22.3 | -5.5 | 1.4 | 84.7* | -10.7 | 3.8
O=C(N/N=C/c1ccccc1O)NC12CC3CC(CC(C3)C1)C2 | -7.1 | 1.7 | -2.9 | 2.0 | 5.9 | . | . | .
COC(=O)c1c(=O)n(O)c2ccc(OC)cc2[n+]1[O-] | -4.3 | 1.1 | -0.9 | -0.8 | 1.2 | . | . | .
CCc1cccc2c1Sc1ccccc1CC2N1CCNCC1 (stereo not drawn) | -7.9 | -3.5 | 2.0 | 11.1 | 0.6 | . | . | .
O=C(Cc1cccs1)Nc1nnc(Cc2ccccc2)s1 | 81.6* | 42.2 | 12.0 | 2.8 | -0.4 | 75.8* | -8.5 | 4.4
